Measured values as given in ChEMBL document CHEMBL3627597, “Synthesis of Fluorine-Containing Phosphodiesterase 10A (PDE10A) Inhibitors and the In Vivo Evaluation of F-18 Labeled PDE10A PET Tracers in Rodent and Nonhuman Primate” (J Med Chem, 2015).

Assays:
[1] = test system: Blood; assay: Biodistribution in Sprague-Dawley rat blood at 1.48 to 2.22 MBq, iv measured at 30 mins by gamma counting analysis; assay type: ADME, organism-based; settings: in vivo, 0.5 h
Summary of the method: (§1)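 Male Sprague-Dawley rats (250 - 400 g), tail-vein injection of 1.48 - 2.22 MBq radiotracer under 2.5% isoflurane in oxygen; n=4 per time point, euthanized at 5, 30 and 60 min p.i. Brain regions obtained by gross dissection; peripheral tissues collected. Samples weighed, gamma-counted against a diluted-injectate standard; %ID/g calculated.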

[2] = test system: Liver; assay: Biodistribution in Sprague-Dawley rat liver at 1.48 to 2.22 MBq, iv measured at 5 mins by gamma counting analysis; assay type: ADME, organism-based; settings: in vivo; summary of the method: as §1
[3] = test system: Liver; assay: Biodistribution in Sprague-Dawley rat liver at 1.48 to 2.22 MBq, iv measured at 60 mins by gamma counting analysis; assay type: ADME, organism-based; settings: in vivo, 1 h; summary of the method: as §1
[4] = Ratio of drug level in striatum to cerebellum in Sprague-Dawley rat at 1.48 to 2.22 MBq, iv measured at 5 to 30 mins by gamma counting analysis; assay type: ADME, organism-based; settings: in vivo
Summary of the method: (§2)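 Striatum, cerebellum and cortex obtained by gross dissection from Sprague-Dawley rats (250 - 400 g, n=4 per time point) after tail-vein injection of 1.48 - 2.22 MBq under isoflurane anesthesia. Tissues weighed and gamma-counted with an injectate standard to give %ID/g; ratios taken from striatal versus non-target uptake.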

[5] = test system: Muscle tissue; assay: Biodistribution in Sprague-Dawley rat muscle at 1.48 to 2.22 MBq, iv measured at 30 mins by gamma counting analysis; assay type: ADME, organism-based; settings: in vivo, 0.5 h; summary of the method: as §1
[6] = test system: Muscle tissue; assay: Biodistribution in Sprague-Dawley rat muscle at 1.48 to 2.22 MBq, iv measured at 5 mins by gamma counting analysis; assay type: ADME, organism-based; settings: in vivo; summary of the method: as §1
[7] = test system: Nucleic Acid; assay: Ratio of drug level in striatum to frontal in cynomolgus monkey at 185 to 259 MBq, iv measured at 40 mins by micro PET image analysis; assay type: ADME, organism-based, Macaca fascicularis; settings: in vivo
Summary of the method: (§3)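 Adult male cynomolgus macaques (~4–6 kg), three independent PET studies per tracer on a microPET Focus 220. Animals fasted 12 h and anesthetized with ketamine (10 mg/kg) plus glycopyrrolate (0.13 mg/kg) i.m. A 10 min positioning transmission scan and a 45 min attenuation transmission scan were run, then a 3 h dynamic emission scan after venous tracer injection. Regional TACs came from ROIs, expressed as SUV (body weight, injected dose).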

[8] = test system: Plasma; assay: Retention time of the compound in cynomolgus monkey plasma at 185 to 259 MBq, iv by HPLC analysis; assay type: ADME, organism-based, Macaca fascicularis
Summary of the method: (§4)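 Arterial blood (~1.5 mL) drawn at 2, 15, 30, 60 and 90 min p.i. into heparinized syringes, then centrifuged to plasma. Plasma deproteinated with 2 parts ice-cold methanol. Extract run on C-18 HPLC, MeCN/0.1 M ammonium formate pH 4.5, 0.9 mL/min, UV 254 nm. 1-min fractions over 16 min were well-counted and decay-corrected; parent percentage taken from recovered activity.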

[9] = test system: Nucleic Acid; assay: Ratio of drug level in striatum to occipital in cynomolgus monkey at 185 to 259 MBq, iv measured at 40 mins by micro PET image analysis; assay type: ADME, organism-based, Macaca fascicularis; settings: in vivo; summary of the method: as §3
[10] = test system: Bone; assay: Biodistribution in Sprague-Dawley rat bone at 1.48 to 2.22 MBq, iv measured at 5 mins by gamma counting analysis; assay type: ADME, organism-based, Bone element; settings: in vivo; summary of the method: as §1
[11] = test system: Kidney; assay: Biodistribution in Sprague-Dawley rat kidney at 1.48 to 2.22 MBq, iv measured at 5 mins by gamma counting analysis; assay type: ADME, organism-based; settings: in vivo; summary of the method: as §1
[12] = test system: Brain; assay: Biodistribution in Sprague-Dawley rat brain at 1.48 to 2.22 MBq, iv measured at 5 mins by gamma counting analysis; assay type: ADME, organism-based; settings: in vivo; summary of the method: as §1
[13] = Metabolic stability in cynomolgus monkey plasma assessed as compound remaining at 185 to 259 MBq, iv measured at 15 mins by HPLC analysis; assay type: ADME, organism-based, Macaca fascicularis; settings: read-out: Stability; summary of the method: as §4
[14] = test system: Nucleic Acid; assay: Ratio of drug level in striatum to temporal region in cynomolgus monkey at 185 to 259 MBq, iv measured at 40 mins by micro PET image analysis; assay type: ADME, organism-based, Macaca fascicularis; settings: in vivo; summary of the method: as §3
[15] = test system: Brain; assay: Biodistribution in Sprague-Dawley rat brain at 1.48 to 2.22 MBq, iv measured at 30 mins by gamma counting analysis; assay type: ADME, organism-based; settings: in vivo, 0.5 h; summary of the method: as §1
[16] = test system: Muscle tissue; assay: Biodistribution in Sprague-Dawley rat muscle at 1.48 to 2.22 MBq, iv measured at 60 mins by gamma counting analysis; assay type: ADME, organism-based; settings: in vivo, 1 h; summary of the method: as §1
[17] = Metabolic stability in cynomolgus monkey plasma assessed as compound remaining at 185 to 259 MBq, iv measured at 30 mins by HPLC analysis; assay type: ADME, organism-based, Macaca fascicularis; settings: read-out: Stability; summary of the method: as §4
[18] = Metabolic stability in cynomolgus monkey plasma assessed as compound remaining at 185 to 259 MBq, iv measured at 60 mins by HPLC analysis; assay type: ADME, organism-based, Macaca fascicularis; settings: read-out: Stability; summary of the method: as §4
[19] = test system: Liver; assay: Biodistribution in Sprague-Dawley rat liver at 1.48 to 2.22 MBq, iv measured at 30 mins by gamma counting analysis; assay type: ADME, organism-based; settings: in vivo, 0.5 h; summary of the method: as §1
[20] = test system: Blood; assay: Biodistribution in Sprague-Dawley rat blood at 1.48 to 2.22 MBq, iv measured at 60 mins by gamma counting analysis; assay type: ADME, organism-based; settings: in vivo, 1 h; summary of the method: as §1
[21] = test system: Striatum; assay: Biodistribution in Sprague-Dawley rat striatum at 1.48 to 2.22 MBq, iv measured at 30 mins by gamma counting analysis; assay type: ADME, organism-based; settings: in vivo, 0.5 h; summary of the method: as §1
[22] = test system: Nucleic Acid; assay: Ratio of drug level in striatum to hippocampus in cynomolgus monkey at 185 to 259 MBq, iv measured at 40 mins by micro PET image analysis; assay type: ADME, organism-based, Macaca fascicularis; settings: in vivo; summary of the method: as §3
[23] = test system: Bone; assay: Biodistribution in Sprague-Dawley rat bone at 1.48 to 2.22 MBq, iv measured at 30 mins by gamma counting analysis; assay type: ADME, organism-based, Bone element; settings: in vivo, 0.5 h; summary of the method: as §1
[24] = test system: Kidney; assay: Biodistribution in Sprague-Dawley rat kidney at 1.48 to 2.22 MBq, iv measured at 60 mins by gamma counting analysis; assay type: ADME, organism-based; settings: in vivo, 1 h; summary of the method: as §1
[25] = test system: Rattus norvegicus; assay: Biodistribution in Sprague-Dawley rat fat tissue at 1.48 to 2.22 MBq, iv measured at 30 mins by gamma counting analysis; assay type: ADME, organism-based, Adipose tissue; settings: in vivo, 0.5 h; summary of the method: as §1
[26] = test system: Nucleic Acid; assay: Ratio of drug level in striatum to midbrain region in cynomolgus monkey at 185 to 259 MBq, iv measured at 40 mins by micro PET image analysis; assay type: ADME, organism-based, Macaca fascicularis, Brain; settings: in vivo; summary of the method: as §3
[27] = Metabolic stability in cynomolgus monkey plasma assessed as compound remaining at 185 to 259 MBq, iv measured at 2 mins by HPLC analysis; assay type: ADME, organism-based, Macaca fascicularis; settings: read-out: Stability; summary of the method: as §4
[28] = Metabolic stability in cynomolgus monkey plasma assessed as compound remaining at 185 to 259 MBq, iv measured at 90 mins by HPLC analysis; assay type: ADME, organism-based, Macaca fascicularis; settings: read-out: Stability; summary of the method: as §4
[29] = test system: Nucleic Acid; assay: Ratio of drug level in striatum to cortex in Sprague-Dawley rat at 1.48 to 2.22 MBq, iv measured at 5 to 30 mins by gamma counting analysis; assay type: ADME, organism-based; settings: in vivo; summary of the method: as §2
[30] = test system: Putamen; assay: Drug uptake in cynomolgus monkey putamen at 185 to 259 MBq, iv measured over 180 mins by micro PET image analysis; assay type: ADME, organism-based, Macaca fascicularis; settings: in vivo, 3 h
Summary of the method: (§5)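 Adult male cynomolgus macaques (~4–6 kg), three studies per tracer, fasted 12 h. Induction with ketamine 10 mg/kg plus glycopyrrolate 0.13 mg/kg i.m. Transmission scans of 10 min for positioning and 45 min for attenuation correction, then a 3 h dynamic microPET emission scan after venous injection of 185 - 259 MBq. ROI time-activity curves expressed as SUV (body weight and injected dose).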

[31] = test system: Nucleic Acid; assay: Ratio of drug level in striatum to white matter in cynomolgus monkey at 185 to 259 MBq, iv measured at 40 mins by micro PET image analysis; assay type: ADME, organism-based, Macaca fascicularis; settings: in vivo; summary of the method: as §3
[32] = test system: Nucleic Acid; assay: Ratio of drug level in striatum to cerebellum in cynomolgus monkey at 185 to 259 MBq, iv measured at 40 mins by micro PET image analysis; assay type: ADME, organism-based, Macaca fascicularis; settings: in vivo; summary of the method: as §3
[33] = test system: Bone; assay: Biodistribution in Sprague-Dawley rat bone at 1.48 to 2.22 MBq, iv measured at 60 mins by gamma counting analysis; assay type: ADME, organism-based, Bone element; settings: in vivo, 1 h; summary of the method: as §1
[34] = test system: Brain; assay: Biodistribution in Sprague-Dawley rat brain at 1.48 to 2.22 MBq, iv measured at 60 mins by gamma counting analysis; assay type: ADME, organism-based; settings: in vivo, 1 h; summary of the method: as §1
[35] = test system: Rattus norvegicus; assay: Biodistribution in Sprague-Dawley rat fat tissue at 1.48 to 2.22 MBq, iv measured at 5 mins by gamma counting analysis; assay type: ADME, organism-based, Adipose tissue; settings: in vivo; summary of the method: as §1
[36] = test system: Kidney; assay: Biodistribution in Sprague-Dawley rat kidney at 1.48 to 2.22 MBq, iv measured at 30 mins by gamma counting analysis; assay type: ADME, organism-based; settings: in vivo, 0.5 h; summary of the method: as §1
[37] = test system: Blood; assay: Biodistribution in Sprague-Dawley rat blood at 1.48 to 2.22 MBq, iv measured at 5 mins by gamma counting analysis; assay type: ADME, organism-based; settings: in vivo; summary of the method: as §1
[38] = test system: Caudate; assay: Drug uptake in cynomolgus monkey caudate at 185 to 259 MBq, iv measured over 180 mins by micro PET image analysis; assay type: ADME, organism-based, Macaca fascicularis, Caudate nucleus; settings: in vivo, 3 h; summary of the method: as §5
[39] = test system: Rattus norvegicus; assay: Biodistribution in Sprague-Dawley rat fat tissue at 1.48 to 2.22 MBq, iv measured at 60 mins by gamma counting analysis; assay type: ADME, organism-based, Adipose tissue; settings: in vivo, 1 h; summary of the method: as §1

Cn1cc(-c2ccncc2)c(-c2ccc(OCc3cc(OCC[18F])c4ccccc4n3)cc2)n1
Drug uptake [1]: 0.226 % ID/g
Drug uptake [2]: 6.88 % ID/g
Drug uptake [3]: 3.29 % ID/g
Ratio [4]: > 2
Drug uptake [5]: 0.134 % ID/g
Drug uptake [6]: 0.247 % ID/g
Ratio [7]: > 3
Retention_time [8]: 10.5 min
Ratio [9]: > 3
Drug uptake [10]: 0.189 % ID/g
Drug uptake [11]: 2.2 % ID/g
Drug uptake [12]: 0.118 % ID/g
remaining at 0.25 h [13]: 93%
Ratio [14]: > 3
Drug uptake [15]: 0.078 % ID/g
Drug uptake [16]: 0.132 % ID/g
remaining at 0.5 h [17]: 90%
remaining at 1 h [18]: 75%
Drug uptake [19]: 6.98 % ID/g
Drug uptake [20]: 0.215 % ID/g
Drug uptake [21]: Active
Ratio [22]: > 3
Drug uptake [23]: 0.091 % ID/g
Drug uptake [24]: 0.765 % ID/g
Drug uptake [25]: 0.302 % ID/g
Ratio [26]: > 3
remaining at 2 min [27]: 98%
remaining at 1.5 h [28]: 57%
Ratio [29]: > 2
Drug uptake [30]: Active
Ratio [31]: > 3
Ratio [32]: > 3
Drug uptake [33]: 0.142 % ID/g
Drug uptake [34]: 0.101 % ID/g
Drug uptake [35]: 0.213 % ID/g
Drug uptake [36]: 1.055 % ID/g
Drug uptake [37]: 0.362 % ID/g
Drug uptake [38]: Active
Drug uptake [39]: 0.259 % ID/g
